From ChEMBL document CHEMBL1155892, “Characterization of polyketide metabolites from foliar endophytes of Picea glauca” (J Nat Prod, 2008)
Active and inactive are the calls of the source. No cut-off for these calls is given here.

Key:
Saccharomyces cerevisiae = test: Toxicity against Saccharomyces cerevisiae by disc diffusion method; format: functional, organism-based
In short: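 Antifungal screen by disc diffusion. Dried extract, 50 mg dissolved in 1 mL CH2Cl2; 10 µL applied to each small filter disc under aseptic conditions, solvent left to evaporate overnight. Discs placed on malt extract agar plates inoculated with a lawn of yeast, incubated at 25 °C, and inhibition zones measured.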

Choristoneura fumiferana = test: Toxicity against Choristoneura fumiferana assessed as reduction in body weight by diet incorporation assay; format: functional, organism-based
In short: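 Spruce budworm diet-incorporation bioassay with disease-free larvae. Extract dissolved in CH2Cl2, mixed into synthetic diet at 400 µg/g, solvent evaporated overnight. Ten second-instar larvae per cup, 3 cups per extract, held at 25 °C, 55% RH, 16 h light/day until fifth instar (about 1 week). Each larva weighed and head capsule width measured. ANOVA with Fisher's LSD; rugulosin positive control, CH2Cl2 negative control.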

Hep 3B2 = test: Cytotoxicity against human Hep3B cells; format: functional, cell-based

| SMILES | Activity (Saccharomyces cerevisiae) | Activity (Choristoneura fumiferana) | Activity (Hep 3B2) |
| --- | --- | --- | --- |
| COC(=O)c1c(O)c(C)cc2oc3cccc(O)c3c(=O)c12 | Active | Active | – |
| COC(=O)c1ccc(O)c2c1C[C@@H](C)OC2=O | Active | Active | – |
| OCCc1ccc(O)cc1 | Active | Active | inactive |
| CCC[C@@H]1Cc2cc(OC)cc(O)c2C(=O)O1 | Active | Active | – |
| COc1cc(OC)c(C(=O)O)c(C(C)=O)c1 | Active | Active | – |
| COC(=O)c1c(OC)cc(OC)cc1C(C)=O | Active | Active | – |
| COc1cc(OC)c2c(c1)C(C)OC2=O (stereo not drawn) | Active | Active | – |
| Cc1ccc(O)c2c1C[C@@H](C)OC2=O | Active | Active | – |
| CCCCC1=C(C)COC1=O | Active | Active | – |
| C[C@@H]1Cc2c(C=O)ccc(O)c2C(=O)O1 | Active | Active | – |
| C[C@@H]1Cc2cccc(O)c2C(=O)O1 | Active | Active | – |
